Bioassay records as filed in PubChem.
Most compounds without a hit are left out; they make up all but 3.1% or so of the library.
HSF1 inh – HSF1 inhibition; NIH3T3-HGL HSE-luciferase, MG132-induced, luminescence 8 h; stronger effect = lower value; activity change, negative = inhibition, % at 7.5 µM (by protocol); actives 0.77% (n = 300,000); AID 2098;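 active = more than half of replicate wells show activity change below -50%, luminescence cut by over half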;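 also: luciferase reports HSF-1 transcriptional activity via heat shock element; 0% = median of DMSO wells and -100% = zero luminescence signal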
Hsp70 act – transcriptional activators of Hsp70; HeLa Hsp70 promoter luciferase reporter, luminescence; scaled: vehicle 0, proteasome-inhibitor control 100%; activation, % at 10 µM; actives 0.04% (n = 200,000); AID 1203;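 active = activation above the mean across all tested compounds plus 3 SD, cutoff set per campaign, cut at about 5.5% in these data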;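 also: 100% = MG132 at 30 µM as the positive control and 0% = DMSO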
HSF-1 act – increases HSF-1 driven luciferase reporter signal; NIH3T3-HGL HSF-1 luciferase reporter, MG132, 8 h; 100% = twice DMSO control signal; activation, % at 9 µM; actives 1.7% (n = 300,000); AID 504408;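 active = mean replicate activation of at least 50% with a set share of replicates each reaching 50%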;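 also: 0% = median of the neutral control wells and 100% = twice that signal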
TbHK1 inh – T. brucei hexokinase 1 inhibition. inhibition, % at 10 µM. recombinant TbHK1, G6PDH-coupled NADH A340. actives 0.11% (n = 220,000);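 active = inhibition of 50% or more in the single-dose primary screen; inactive = inhibition below 50%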
HSP90 inh – HSP90 refolding inhibition in rabbit reticulocyte lysate. actives 0.91% (n = 290,000). AID 1789. inhibition, % at 5.6 µM. luciferase refolding luminescence, 3 h;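 active = inhibition above the screen-wide mean plus 3 SD, computed separately per campaign, cut at about 16% in these data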;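 also: 0% = DMSO wells and 100% = 60 µM geldanamycin wells; inhibitors lower the luminescence because luciferase stays unfolded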
HKDC1 inh – blocks human hexokinase HKDC1 activity | Q2TB90 | recombinant HKDC1, G6PDH/diaphorase resazurin coupled fluorescence | inhibition, % at 20 µM | actives 0.16% (n = 340,000);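 active = inhibition above about 35% when tested at 20 µM, limit read from the data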;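 also: plate controls were DMSO wells with enzyme for no effect and DMSO wells lacking enzyme for full effect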
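Assay system: recombinant HKDC1 hexokinase; detection: coupled resazurin fluorescence, excitation 525 nm, emission 613 nm; benchmarks: DMSO-plus-enzyme-mix negative control, buffer-substituted positive control; compound dosing: single 20 µM dose; schedule: 90 min at room temperature in dark; also added: glucose plus 1 mM ATP as hexokinase substrates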
G6PDH ctr – inhibits Leuconostoc G6PDH, counter-screen for TbHK1 inhibitors | shares compounds with TbHK1 inh | purified G6PDH, NADH absorbance, 1 h | inhibition, % at 10 µM | actives 7% (n = 210);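 active = at least 50% inhibition in the glucose-6-phosphate dehydrogenase coupled counterscreen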
TbHK1 confirm – confirmation of Trypanosoma brucei hexokinase 1 inhibitors; shares compounds with TbHK1 inh; recombinant TbHK1, G6PDH-coupled NADH A340 absorbance; inhibition, % at 10 µM; actives 10% (n = 210); AID 2560;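 active = inhibition of at least 50% in both of the two screening runs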;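 also: 0% and 100% set by the maximum and minimum signal control wells on each plate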
HSP90 confirm – HSP90 inhibition, confirmation assay; shares compounds with HSP90 inh; rabbit reticulocyte lysate, luciferase refolding luminescence, 3 h; inhibition, % at 5.9 µM; actives 64% (n = 2,300); in the data active = inhibition above about 18%;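 also: 0% = vehicle wells and 100% = reference inhibitor wells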
FLuc counter – blocks native firefly luciferase in HSP90 counter-screen | shares compounds with HSP90 inh | purified native firefly luciferase, luminescence | inhibition, % at 5.9 µM | actives 48% (n = 2,300) | AID 1847;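 active = inhibition above the mean inhibition of all tested sample wells plus 3 SD, cut at about 10% in these data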;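 also: 0% = DMSO with luciferase and 100% = wells lacking luciferase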
HKDC1 act conf – confirmation of human HKDC1 activators. inhibition, % at 20 µM. AID 504708. shares compounds with HKDC1 inh. actives 14% (n = 740). recombinant HKDC1, G6PDH/diaphorase resazurin fluorescence; stronger effect = lower value;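 active = inhibition at or below a set negative limit, negative inhibition meaning the enzyme was activated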
Numbers without * were called inactive.

How did Cc1nc([N+](=O)[O-])c(Br)n1Cc1ccc(Cl)c(Cl)c1 do in these assays?
HSF1 inh: 28; Hsp70 act: 0; HSF-1 act: 26; TbHK1 inh: -10; HSP90 inh: 0; HKDC1 inh: 35; HKDC1 act conf: 54

Results for COc1cccc(-c2nnc(-c3ccc(C(F)(F)F)cc3)o2)c1 ?
HSF1 inh: 17; Hsp70 act: 0; HSF-1 act: 26; TbHK1 inh: 4; HSP90 inh: -2; HKDC1 inh: 0

Results for Cc1cc(C)cc(C(=O)N(CCc2ccccc2)C2CC3CCC(C2)N3C)c1 (configuration not stated) ?
HSF1 inh: -12; HSF-1 act: 0; HSP90 inh: 1; HKDC1 inh: -2

How did OC(COCc1ccccc1)CN1CCCC1 (configuration not stated) do in these assays?
HSF1 inh: -4; Hsp70 act: 1; HSF-1 act: 0; TbHK1 inh: 60*; HSP90 inh: -4; HKDC1 inh: -4; G6PDH ctr: -4; TbHK1 confirm: -7

Results for CCOC(=O)Cc1csc(-n2sc3ccccc3c2=O)n1 ?
HSF1 inh: -10; Hsp70 act: 0; HSF-1 act: -5; TbHK1 inh: 66*; HSP90 inh: 0; HKDC1 inh: 6; G6PDH ctr: -22; TbHK1 confirm: 69*

What do the screens show for `O=C(O)C1Nc2c(O)cc(Cl)c([N+](=O)[O-])c2C2C=CCC12` (configuration not stated)?
HSF1 inh: -14; Hsp70 act: 0; HSF-1 act: -1; TbHK1 inh: 41; HSP90 inh: -1; HKDC1 inh: 32; HKDC1 act conf: 31

How did COc1cc(CN2CCCC(C(=O)c3ccc4c5c(cccc35)CC4)C2)cc(OC)c1O (configuration not stated) do in these assays?
HSF1 inh: 18; Hsp70 act: 0; HSF-1 act: 40; TbHK1 inh: -13; HSP90 inh: 1; HKDC1 inh: 34; HKDC1 act conf: 26

What do the screens show for `CSc1nnc(-c2ccccc2)o1`?
HSF1 inh: -2; Hsp70 act: 0; HSF-1 act: 15; TbHK1 inh: 55*; HSP90 inh: -6; HKDC1 inh: 7; G6PDH ctr: -4; TbHK1 confirm: 2

What do the screens show for `C#CCOCCOCCOCCNc1nc(N2CCN(C(=O)C(Cc3cc4ccccc4[nH]3)n3cc(C(N)Cc4ccc(O)cc4)nn3)CC2)nc(N2CCN(C(=O)C(Cc3cc4ccccc4[nH]3)n3cc(C(N)Cc4ccc(O)cc4)nn3)CC2)n1` (configuration not stated)?
HSF1 inh: -6; Hsp70 act: 0; HSF-1 act: -22; TbHK1 inh: 53*; HSP90 inh: 23*; HKDC1 inh: 2; G6PDH ctr: 88*; TbHK1 confirm: 20

Results for CCCOc1ccc(C(CC(=O)O)NC(=O)C23CC4CC(CC(C4)C2)C3)cc1 (configuration not stated) ?
HSF1 inh: 6; Hsp70 act: 0; HSF-1 act: 3; TbHK1 inh: 60*; HSP90 inh: 1; HKDC1 inh: -13; G6PDH ctr: -30; TbHK1 confirm: 2

Results for CCCOc1ccc(/C=N/NC(=S)Nc2ccccc2[N+](=O)[O-])c(O)c1 ?
HSF1 inh: -90*; Hsp70 act: -1; HSF-1 act: -92; TbHK1 inh: -22; HSP90 inh: 75*; HKDC1 inh: -48; HSP90 confirm: 75*; FLuc counter: 21*; HKDC1 act conf: -48*

What do the screens show for `COC(=O)c1cc(=O)n(Cc2ccc(OC)cc2)c(=NCc2ccc(OC)cc2)s1`?
HSF1 inh: 7; Hsp70 act: 0; HSF-1 act: 12; TbHK1 inh: -13; HSP90 inh: 1; HKDC1 inh: -43; HKDC1 act conf: -16

How did O=C(CSc1n[nH]c(-c2ccccc2O)n1)N1CCCc2ccccc21 do in these assays?
HSF1 inh: 6; Hsp70 act: 0; HSF-1 act: 7; TbHK1 inh: 64*; HSP90 inh: -6; HKDC1 inh: -3; G6PDH ctr: -4; TbHK1 confirm: -1
